Results on twelve compounds are retold here after ChEMBL document CHEMBL1250476, “Synthesis and antifungal evaluation of novel triazole derivatives as inhibitors of cytochrome P450 14alpha-demethylase” (2010).

In brackets after ≈: the same amount, converted by molar mass.

Common to all, as to format: functional
For assay [1], the system named is Candida albicans. The experiment in a line: Antifungal activity against Candida albicans SC5314 after 24 hrs by micro-broth dilution method. The settings on record: SC5314, 24 h. An outline of the steps:
(§1)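 Broth microdilution per NCCLS on Candida albicans. Compounds were dissolved in DMSO, serially diluted in growth medium, inoculated and incubated at 35 °C. Growth was read at 24 h, and MIC80 was taken as the first well with about 80% growth reduction relative to the drug-free control. Values are the mean of three replicates.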
For orientation: In broth dilution the organism is exposed to a series of concentrations in liquid medium.

For assay [2], the system named is Candida albicans. The experiment in a line: Antifungal activity against Candida albicans Y0109 after 24 hrs by micro-broth dilution method. The settings on record: Y0109, 24 h. An outline of the steps:
as §1

The test system of a further assay is Cryptococcus neoformans. Description: Antifungal activity against Cryptococcus neoformans after 72 hrs by micro-broth dilution method. An outline of the steps: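 Cryptococcus neoformans tested by NCCLS micro-broth dilution. Compounds were dissolved in DMSO, serially diluted in medium, inoculated and incubated at 35 °C. MIC80 was read at 72 h as the first well showing approximately 80% growth reduction compared with the drug-free well. Values are the mean of three replicate tests.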

A further assay relates to Candida parapsilosis. The experiment in a line: Antifungal activity against Candida parapsilosis by micro-broth dilution method. The settings on record: Lodderomyces parapsilosis. An outline of the steps:
(§2)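 MIC80 by broth microdilution in 96-well format following NCCLS. Compounds were dissolved in DMSO, serially diluted in growth medium, inoculated and incubated at 35 °C. The endpoint was the first well with about 80% growth reduction versus the drug-free well. Values are means of three replicate tests.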

A further assay concerns Candida tropicalis. Description: Antifungal activity against Candida tropicalis by micro-broth dilution method. An outline of the steps: as §2
A further assay concerns Trichophyton rubrum. The experiment in a line: Antifungal activity against Trichophyton rubrum by micro-broth dilution method. An outline of the steps: as §2
In another assay the test system is Kluyveromyces marxianus. Description: Antifungal activity against Candida kefyr by micro-broth dilution method. An outline of the steps:
as §2

The next assay has as its system Aspergillus fumigatus. The experiment in a line: Antifungal activity against Aspergillus fumigatus by micro-broth dilution method. An outline of the steps:
as §2

`CC(C)N(Cc1cn(Cc2ccc(Br)cc2)nn1)CC(O)(Cn1cncn1)c1ccc(F)cc1F` (stereo unspecified): the MIC in the assay on Candida albicans [1] was less than 0.125 µg/mL; against Candida albicans [2] it was 0.0625 µg/mL (≈ 0.114 µM); against Cryptococcus neoformans, 8 µg/mL (≈ 14.6 µM); in the assay on Candida parapsilosis, 4 µg/mL (≈ 7.32 µM); against Candida tropicalis, 1 µg/mL (≈ 1.83 µM); against Trichophyton rubrum it was 1 µg/mL (≈ 1.83 µM). The figures for the MIC in the assay with Kluyveromyces marxianus and in the assay on Aspergillus fumigatus were 0.25 µg/mL (≈ 0.458 µM) and greater than 64 µg/mL, respectively.

For the compound `CCCCCCCCCCCCCCCCn1cc(CN(CC(O)(Cn2cncn2)c2ccc(F)cc2F)C(C)C)nn1` (stereo unspecified), the MIC was less than 0.125 µg/mL against Candida albicans [1]; 0.0625 µg/mL (≈ 0.104 µM) against Candida albicans [2]; 2 µg/mL (≈ 3.32 µM) against Cryptococcus neoformans; 0.5 µg/mL (≈ 0.831 µM) against Candida parapsilosis; less than 0.125 µg/mL with Candida tropicalis; 0.25 µg/mL (≈ 0.415 µM) with Trichophyton rubrum. The MIC in the assay with Kluyveromyces marxianus is 0.25 µg/mL (≈ 0.415 µM); in the assay on Aspergillus fumigatus it was greater than 64 µg/mL.

For `CC(=O)N1CCN(c2ccc(OCC3COC(Cn4ccnc4)(c4ccc(Cl)cc4Cl)O3)cc2)CC1` (stereo unspecified) [KETOCONAZOLE], the MIC is less than 0.125 µg/mL against Candida albicans [1]; less than 0.125 µg/mL in the assay on Candida albicans [2]; 0.5 µg/mL (≈ 0.941 µM) against Cryptococcus neoformans; less than 0.125 µg/mL against Candida parapsilosis; less than 0.125 µg/mL against Candida tropicalis; less than 0.125 µg/mL against Trichophyton rubrum. In addition, the MIC came to 0.0625 µg/mL (≈ 0.118 µM) in the assay with Kluyveromyces marxianus and 0.125 µg/mL (≈ 0.235 µM) against Aspergillus fumigatus.

On to `OC(CN(Cc1cn(Cc2cccc(F)c2)nn1)C1CC1)(Cn1cncn1)c1ccc(F)cc1F` (stereo unspecified), for which the MIC in the assay on Candida albicans [1] is less than 0.125 µg/mL; with Candida albicans [2] it was 0.0625 µg/mL (≈ 0.129 µM); in the assay on Cryptococcus neoformans it was greater than 64 µg/mL; in the assay on Candida parapsilosis, less than 0.125 µg/mL; in the assay on Candida tropicalis it was less than 0.125 µg/mL; against Trichophyton rubrum it was less than 0.125 µg/mL. For the same compound, the MIC came out at 0.0156 µg/mL (≈ 0.0323 µM) in the assay with Kluyveromyces marxianus and 64 µg/mL (≈ 132 µM) in the assay on Aspergillus fumigatus.

Turning to `Cc1ccc(Cn2cc(CN(CC(O)(Cn3cncn3)c3ccc(F)cc3F)C(C)C)nn2)cc1` (stereo unspecified), the MIC in the assay with Candida albicans [1] stood at 1 µg/mL (≈ 2.08 µM); against Candida albicans [2], 0.0625 µg/mL (≈ 0.13 µM); in the assay with Cryptococcus neoformans, 8 µg/mL (≈ 16.6 µM); against Candida parapsilosis, 2 µg/mL (≈ 4.15 µM); against Candida tropicalis, 0.25 µg/mL (≈ 0.519 µM); with Trichophyton rubrum it was 0.25 µg/mL (≈ 0.519 µM). For the same compound, the MIC against Kluyveromyces marxianus was 1 µg/mL (≈ 2.08 µM); in the assay with Aspergillus fumigatus it was greater than 64 µg/mL.

Regarding `CC(C)N(Cc1cn(Cc2ccccc2)nn1)CC(O)(Cn1cncn1)c1ccc(F)cc1F` (stereo unspecified), the MIC is less than 0.125 µg/mL in the assay with Candida albicans [1]; 0.0039 µg/mL (≈ 0.00834 µM) against Candida albicans [2]; 8 µg/mL (≈ 17.1 µM) in the assay on Cryptococcus neoformans; 0.25 µg/mL (≈ 0.535 µM) against Candida parapsilosis; less than 0.125 µg/mL with Candida tropicalis; less than 0.125 µg/mL with Trichophyton rubrum. In addition, the MIC in the assay with Kluyveromyces marxianus was found to be 0.0625 µg/mL (≈ 0.134 µM); against Aspergillus fumigatus, 64 µg/mL (≈ 137 µM).

Take `CC(C)N(Cc1cn(Cc2ccccc2Cl)nn1)CC(O)(Cn1cncn1)c1ccc(F)cc1F` (stereo unspecified): the MIC in the assay on Candida albicans [1] was less than 0.125 µg/mL; in the assay on Candida albicans [2], 0.0039 µg/mL (≈ 0.00777 µM); in the assay on Cryptococcus neoformans it was 16 µg/mL (≈ 31.9 µM); against Candida parapsilosis, 2 µg/mL (≈ 3.98 µM); in the assay with Candida tropicalis, 1 µg/mL (≈ 1.99 µM); in the assay on Trichophyton rubrum it was less than 0.125 µg/mL. The MIC with Kluyveromyces marxianus was 0.25 µg/mL (≈ 0.498 µM); in the assay on Aspergillus fumigatus, greater than 64 µg/mL.

Take `CC(C)N(Cc1cn(Cc2ccc(Cl)cc2)nn1)CC(O)(Cn1cncn1)c1ccc(F)cc1F` (stereo unspecified): the MIC was less than 0.125 µg/mL in the assay on Candida albicans [1]; 0.0625 µg/mL (≈ 0.125 µM) with Candida albicans [2]; 4 µg/mL (≈ 7.97 µM) in the assay on Cryptococcus neoformans; 2 µg/mL (≈ 3.98 µM) with Candida parapsilosis; 0.5 µg/mL (≈ 0.996 µM) with Candida tropicalis; 0.5 µg/mL (≈ 0.996 µM) against Trichophyton rubrum. Besides, the values for the MIC in the assay with Kluyveromyces marxianus and against Aspergillus fumigatus were 0.25 µg/mL (≈ 0.498 µM) and greater than 64 µg/mL, respectively.

As to `CC(C)N(Cc1cn(Cc2ccc([N+](=O)[O-])cc2)nn1)CC(O)(Cn1cncn1)c1ccc(F)cc1F` (stereo unspecified), the MIC against Candida albicans [1] is less than 0.125 µg/mL; against Candida albicans [2], 0.0039 µg/mL (≈ 0.00761 µM); in the assay with Cryptococcus neoformans, 16 µg/mL (≈ 31.2 µM); with Candida parapsilosis, 4 µg/mL (≈ 7.8 µM); in the assay on Candida tropicalis, 1 µg/mL (≈ 1.95 µM); with Trichophyton rubrum, 2 µg/mL (≈ 3.9 µM). Also, the MIC was 0.25 µg/mL (≈ 0.488 µM) against Kluyveromyces marxianus and greater than 64 µg/mL against Aspergillus fumigatus.

On to `OC(CN(Cc1cn(Cc2cccc(Br)c2)nn1)C1CC1)(Cn1cncn1)c1ccc(F)cc1F` (stereo unspecified), for which the MIC against Candida albicans [1] is 0.0156 µg/mL (≈ 0.0287 µM); with Candida albicans [2], 0.0156 µg/mL (≈ 0.0287 µM); in the assay with Cryptococcus neoformans, 0.25 µg/mL (≈ 0.459 µM); in the assay with Candida parapsilosis, 0.25 µg/mL (≈ 0.459 µM); against Candida tropicalis it was 4 µg/mL (≈ 7.35 µM); against Trichophyton rubrum, 0.25 µg/mL (≈ 0.459 µM). In addition, the results for the MIC in the assay with Kluyveromyces marxianus and in the assay with Aspergillus fumigatus were 0.0625 µg/mL (≈ 0.115 µM) and greater than 64 µg/mL, respectively.

`CC(C)N(Cc1cn(Cc2ccc(C(C)(C)C)cc2)nn1)CC(O)(Cn1cncn1)c1ccc(F)cc1F` (stereo unspecified): the MIC is less than 0.125 µg/mL against Candida albicans [1]; 0.25 µg/mL (≈ 0.477 µM) with Candida albicans [2]; 32 µg/mL (≈ 61.1 µM) against Cryptococcus neoformans; 1 µg/mL (≈ 1.91 µM) in the assay with Candida parapsilosis; 2 µg/mL (≈ 3.82 µM) in the assay on Candida tropicalis; 1 µg/mL (≈ 1.91 µM) against Trichophyton rubrum. In addition, the MIC was 0.25 µg/mL (≈ 0.477 µM) against Kluyveromyces marxianus and greater than 64 µg/mL against Aspergillus fumigatus.

For `CC(C)N(Cc1cn(Cc2ccc(F)cc2)nn1)CC(O)(Cn1cncn1)c1ccc(F)cc1F` (stereo unspecified), the MIC with Candida albicans [1] was found to be 0.25 µg/mL (≈ 0.515 µM); against Candida albicans [2], 0.25 µg/mL (≈ 0.515 µM); in the assay with Cryptococcus neoformans, 8 µg/mL (≈ 16.5 µM); against Candida parapsilosis it was 4 µg/mL (≈ 8.24 µM); against Candida tropicalis, 1 µg/mL (≈ 2.06 µM); in the assay on Trichophyton rubrum, 2 µg/mL (≈ 4.12 µM). The MIC against Kluyveromyces marxianus was 0.25 µg/mL (≈ 0.515 µM); with Aspergillus fumigatus, greater than 64 µg/mL.

By MIC is commonly meant the least concentration at which growth counts as inhibited. A lower MIC goes with greater potency.
